Compound activity as filed in PubChem.
MEX-5 binding – C. elegans MEX-5 TCR-2 RNA binding activity; activity score (negative = inhibition of binding), % at 10 µM; 0.38% of 300,000 active; MEX-5/FITC-TCR2 RNA binding, fluorescence polarization; hits give low values;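 active = inhibition past about -25% in most replicates, and total fluorescence under double the plate's negative control median, limit read from the data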;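 note: 0% = DMSO and -100% = 5 µM competing unlabeled TCR2 RNA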
Target sequence (Q9XUB2 whole entry, looked up): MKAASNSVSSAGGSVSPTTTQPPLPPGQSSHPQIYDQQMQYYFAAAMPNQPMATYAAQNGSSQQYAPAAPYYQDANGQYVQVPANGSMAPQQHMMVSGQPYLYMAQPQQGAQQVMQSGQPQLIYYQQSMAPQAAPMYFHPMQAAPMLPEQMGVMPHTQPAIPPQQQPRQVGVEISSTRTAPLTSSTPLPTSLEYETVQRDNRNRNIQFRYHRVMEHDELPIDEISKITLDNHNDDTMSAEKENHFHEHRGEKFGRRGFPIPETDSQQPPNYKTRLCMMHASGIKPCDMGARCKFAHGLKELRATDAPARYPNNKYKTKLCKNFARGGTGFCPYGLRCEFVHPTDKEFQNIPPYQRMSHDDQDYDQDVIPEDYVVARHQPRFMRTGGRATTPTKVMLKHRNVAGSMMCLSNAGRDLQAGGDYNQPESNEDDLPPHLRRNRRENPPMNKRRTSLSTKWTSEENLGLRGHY
EBNA-1 inhibitor – blocks EBNA-1 binding to DNA; EBNA-1 DNA binding, fluorescence polarization; 0.34% of 300,000 active; AID 1950; inhibition, % at 14.8 µM; in the data active = inhibition above about 28%
ZTA DNA inh – ZTA (EBV) inhibition in EBNA-1 counter-screen; P03206; ZTA-DNA binding, fluorescence polarization; inhibition, % at 11 µM; 0.15% of 320,000 active; AID 2234; in the data active = inhibition above about 33%
EBV gp42 block – inhibitors of Epstein-Barr virus glycoprotein 42 | AID 1085 | inhibition, % (tested at 21.74 µM) | 0.42% of 220,000 active | Fluorescence polarization binding assay, mP read-out; in the data active = inhibition above about 50%
HCV core dimer – blocks dimerization of HCV core protein | TR-FRET GST/Flag-core106 dimerization, 1536-well | inhibition, % at 5 µM | 0.33% of 300,000 active;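 active = inhibition above the mean of all tested compounds plus 3 SD, set per screening campaign, cut at about 45% in these data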
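Assay system: GST-tagged and Flag-tagged HCV core protein residues 1-106 / Times: compound-protein-antibody incubation 4 h at 22.5 °C / Signal: time-resolved FRET, ex 340 nm, em 617 and 671 nm / Evaluation: % inhibition based on acceptor/donor emission ratio / Benchmarks: wells lacking GST-core106 and wells with excess unlabelled core106 / Repeats: singlicate, one well per compound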
NS3 helicase inh – inhibitors of Hepatitis C virus NS3 helicase; NS3 helicase DNA unwinding, Cy5 molecular beacon fluorescence; inhibition, % at 10.9 µM; 0.56% of 290,000 active;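 active = inhibition above the mean of all tested compounds plus 3 SD, set per campaign, cut at about 35% in these data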;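 note: 0% = DMSO wells and 100% = thioflavine S control wells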
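Assay system: hepatitis C virus NS3 helicase domain fragment enzyme. Also added: annealed dual-labelled DNA beacon duplex, ATP-started. Timing: 1 h reaction at 25 °C, ATP-initiated. Technique: Cy5 fluorescence at 0 and 60 min, beacon hairpin quenching. Evaluation: % inhibition of unwinding. Replication: one well per compound.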
NS3 hel confirm – HCV NS3 helicase inhibition, confirmation assay | shares compounds with NS3 helicase inh | NS3 helicase DNA unwinding, Cy5 molecular beacon fluorescence | inhibition, % at 10.9 µM | 31% of 1,600 active;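 active = inhibition above the mean of all tested compounds plus 3 SD, cutoff set per campaign, cut at about 36% in these data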
FID counter trip – intercalator displacement, NS3 helicase counter-screen; shares compounds with NS3 helicase inh; inhibition, % at 7.9 µM; 4% of 1,600 active; AID 1945; DNA fluorescent intercalator displacement, fluorescence; in the data active = inhibition above about 37%;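 note: 0% = vehicle and 100% = reference compound; higher means more displacement of ethidium bromide from the DNA hairpin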
* = called active by the depositor; . = no result given. Hits are enriched below; roughly 1.7% of the tested compounds scored in any of these assays.

SMILES	MEX-5 binding	EBNA-1 inhibitor	ZTA DNA inh	EBV gp42 block	HCV core dimer	NS3 helicase inh	NS3 hel confirm	FID counter trip
CCc1nnc(NS(=O)(=O)c2ccc(NC(=O)c3ccc(Cl)cc3)cc2)s1	-1.0	-0.7	16.4	-4.8	6.2	-1.1	.	.
CCOC(=O)c1c(C)oc2c(F)c(F)c(F)c(F)c2c1=O	-0.7	4.7	-12.0	-20.8	2.3	41.6*	4.3	26.4
Cc1ccc(NC(=O)C2CCN(S(=O)(=O)c3ccc4c(c3)NC(=O)C(C)S4)CC2)cc1Cl (stereo unspecified)	4.7	2.7	-10.0	.	15.7	-17.5	.	.
O=C(CSc1ccc(Cl)cc1Cl)N1CCC(c2nc3ccccc3s2)CC1	-1.7	-3.0	7.9	-5.5	15.9	-9.2	.	.
Cc1cc(-c2csc(NC(=O)c3cc4ccccc4o3)n2)c(C)n1C	0.2	-4.2	3.0	-15.8	74.2*	49.6*	24.9	15.8
CC(C)(C)c1ccc2c(c1)OC(C(=O)N/N=C/c1ccc([N+](=O)[O-])o1)CO2 (stereo unspecified)	2.6	-8.3	7.1	-8.8	7.2	51.4*	-16.8	2.0
CC1=NN(c2ccccc2)C(=O)/C1=C/C=C/C=C/N(C)C	65.4	-16.6	-10.3	-190.5	-30.8	38.7*	-16.4	11.8
O=C(CCNC(=O)c1ccco1)NC(Cc1c[nH]c2ccccc12)C(=O)O (stereo unspecified)	.	.	-1.7	.	.	.	.	.
COc1ccc(C2CC(=O)C(CS(=O)(=O)c3ccccc3)C(=O)C2)cc1 (stereo unspecified)	0.7	6.4	6.1	1.8	-2.0	42.7*	-4.7	-35.5
Cc1cc(C)c[n+](-c2[nH]c(=O)sc2/C=N/N=C(\[O-])c2cccnc2)c1	-14.0	-6.6	4.1	.	-7.9	36.2*	-11.0	2.2
O=C(CC1Nc2cccc3cccc(c23)NC1=O)Nc1ccccc1 (stereo unspecified)	-3.1	12.7	-8.9	0.3	-26.1	67.1*	-10.0	10.5
CCCCC(=O)OCC(=O)N1N=C(c2c[nH]c3ccccc23)C(O)C1c1ccc(OC)cc1 (stereo unspecified)	0.2	10.4	11.7	.	8.8	-44.6	.	.
Cc1c(Br)c(O)c(Br)c(O)c1/C=N/n1c(-c2ccccc2)n[nH]c1=S	-0.4	-13.8	-8.5	.	-11.8	36.5*	70.0*	-3.7
O=C(N/N=C/c1ccc([N+](=O)[O-])o1)c1ccc2c(c1)OCO2	-3.7	.	.	.	.	40.3*	-11.6	6.0
CC(C)(C)c1ccc2c(c1)OC(C(=O)N/N=C\c1ccncc1)CO2 (stereo unspecified)	1.1	-16.9	-3.0	-9.1	1.3	-1.1	.	.
Cc1c(C(=O)Nc2ccccc2)cn2c(nc3ccccc32)c1C#N	-1.2	-13.5	-2.8	-22.2	0.8	6.9	.	.
NS(=O)(=O)c1ccc(Nc2nc(-c3ccc(F)cc3)cs2)cc1	-1.2	-6.3	-8.4	10.1	5.5	-19.5	.	.
Cc1cc(N2C(=O)C(O)=C(C(=O)c3cc4ccccc4o3)C2c2ccc(OC(C)C)cc2)no1 (stereo unspecified)	-1.4	8.0	12.7	.	-4.0	11.0	.	.
COc1cccc(CN(C)C(=O)c2ccc(N3CCCC3)c([N+](=O)[O-])c2)c1	1.0	-5.8	-12.3	.	-11.5	8.8	.	.
COC(=O)c1c(-c2ccco2)csc1NC(=O)C1CC=CCC1C(=O)O (stereo unspecified)	2.4	4.6	14.6	-16.6	3.6	36.2*	-10.2	-32.2
Clc1ccccc1Cn1c(/C=C/c2ccco2)nc2ccccc21	0.4	6.9	-11.3	9.7	-2.9	51.5*	11.2	-22.8
CC(=O)NC(c1ccc(C(C)C)cc1)c1c(O)ccc2ccccc12 (stereo unspecified)	-2.7	-13.1	-19.8	.	-0.4	.	.	.
Cc1ccc(N2C(=O)[C@@H]3[C@H](C2=O)[C@H]2C=CC=NN2[C@@H]3C(=O)Nc2ccccc2)cc1	0.7	10.3	5.4	-13.7	10.1	16.1	.	.
Cc1ccc(N(C(=O)c2csnn2)C(C(=O)NC2CCCC2)c2ccncc2)c(C)c1 (stereo unspecified)	1.9	-4.9	-3.2	.	-3.0	38.8*	-6.6	-8.0
O=C(NNC(=O)c1ccco1)c1csc(N2CCOCC2)n1	-19.5	4.3	0.2	.	-4.8	.	.	.
Cc1ccc(-c2nc(CNC(=O)c3ccco3)cs2)cc1	0.0	2.0	0.2	.	23.5	40.7*	-17.9	-10.5
Cn1nnnc1SCC(=O)NCc1ccco1	-1.3	9.1	11.2	-22.9	-1.9	0.6	.	.
Cc1ccc(S(=O)(=O)N2CCN(C(=O)CSCc3ccc(C(C)C)cc3)CC2)cc1	.	.	-6.7	.	.	.	.	.
